MrgX1 antag: antagonists of human MrgX1 receptor, primary screen, HEK293 cells, Fluo-4 calcium flux; Mas-related G-protein coupled receptor member X1 (Homo sapiens), Q96LB2; BAM8-22 antagonism; active compounds read low; B-score at 10 µM; hit rate 1.3% among 310,000; AID 588676, 2011;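 active = calcium-response B-score plate-corrected more than 3 library SD below zero, starting fluorescence within 5 deviations, no agonist response on first addition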;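 note: peak minus trough fluorescence over baseline after final BAM8-22 challenge near maximal dose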
Target sequence (Q96LB2 whole entry, looked up): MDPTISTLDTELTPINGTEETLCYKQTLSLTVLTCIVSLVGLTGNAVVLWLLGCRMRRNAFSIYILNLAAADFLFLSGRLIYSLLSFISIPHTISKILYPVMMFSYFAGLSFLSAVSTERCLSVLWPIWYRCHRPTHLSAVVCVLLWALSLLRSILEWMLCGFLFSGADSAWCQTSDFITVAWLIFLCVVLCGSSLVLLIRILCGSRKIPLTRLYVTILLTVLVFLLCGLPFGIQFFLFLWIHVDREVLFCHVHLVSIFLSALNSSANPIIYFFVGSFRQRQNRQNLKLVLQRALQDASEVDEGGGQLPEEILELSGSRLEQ
Cl transport mod: KCC2 cotransporter modulators, thallium flux, primary screen, cell-based, HEK293 KCC2, FluoZin-2 fluorescence, MLSMR | Solute carrier family 12 member 5 (Homo sapiens), Q9H2X9 | KCC2 cells, thallium flux FluoZin-2 fluorescence | B-score of Tl+ flux slope (higher = more flux/activation; lower = inhibition) at 10 µM | hit rate 2.2% among 190,000 | AID 1456, 2008;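 active = thallium flux slope and its plate-corrected score both differing from the plate sample mean at a set confidence after two filtering rounds, in either direction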;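 note: slope of fluorescence scaled to starting intensity during 10 to 20 s after thallium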
RGS4 inh: RGS4 inhibitors, primary screen, cell-based, HEK293 M3R inducible RGS4, calcium flux; Regulator of G-protein signaling 4 (Homo sapiens), P49798; Fluo-4 calcium flux; active compounds read high; triggered by carbachol at its EC20; B-score at 10 µM; hit rate 0.45% among 310,000; AID 463165, 2010;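 active = B-score, a plate-corrected calcium signal, over three deviations above library mean, with baseline fluorescence within five deviations of library mean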;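 note: RGS4 expression induced by doxycycline in cells with stable M3 receptor; B-score is computed from the integrated fluorescence ratio over baseline after carbachol; higher B-score means a larger calcium signal and so more RGS4 inhibition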
Target sequence (P49798 whole entry, looked up): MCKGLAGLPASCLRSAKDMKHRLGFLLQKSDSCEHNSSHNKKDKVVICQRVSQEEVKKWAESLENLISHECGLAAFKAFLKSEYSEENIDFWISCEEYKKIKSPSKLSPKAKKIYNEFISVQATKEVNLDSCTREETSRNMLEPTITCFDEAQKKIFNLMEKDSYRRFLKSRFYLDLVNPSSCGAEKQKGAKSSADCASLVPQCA
MrgX1 agonist: agonists of human MrgX1 receptor, primary screen, HEK293 cells, Fluo-4 calcium flux | Fluo-4 calcium fluorescence, agonist mode; active compounds read high | B-score at 10 µM | hit rate 0.44% among 310,000;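 active = calcium response B-score plate-corrected fluorescence ratio at least 3 library SD, with starting fluorescence B-score inside 5 SD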
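Assay system: MrgX1-expressing HEK293 cells / Amount: fifteen thousand cells per well / Doses: test compound in the initial addition of three / Timing: cells plated overnight, dye loaded 0.5 h 37 °C, 0.5 h room temperature / Technique: kinetic calcium dye fluorescence, Fluo-4 NW / Control set: positive and negative controls per plate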
RGS4 act: RGS4 potentiators or activators, primary screen, cell-based, HEK293 M3R inducible RGS4, calcium flux. carbachol calcium flux Fluo4; active compounds read low. B-score at 10 µM. hit rate 0.92% among 310,000. AID 463111, 2010;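 active = B-score of the integrated calcium signal more than 4 SD below the library mean, with starting fluorescence not abnormally high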;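 note: negative B-score means reduced calcium response which marks RGS4 activation or potentiation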
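Assay system: Inducible-RGS4 HEK293 cells carrying M3 receptor | Schedule: Compound preincubation 20 min at room temperature before agonist | Signal: Kinetic calcium fluorescence imaging with Fluo4-AM dye, 2 µM | Read-out basis: B score from integrated fluorescence ratio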
MrgX1 PAM: positive allosteric modulators of MrgX1, primary screen, HEK293 cells, Fluo-4 calcium flux; FDSS; active compounds read high; Mas-related G-protein coupled receptor member X1 (Homo sapiens), Q96LB2; hit rate 0.63% among 310,000; B-score at 10 µM;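 active = plate-corrected calcium response at least 3 library SD above typical, normal starting fluorescence, not activating the receptor alone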;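 note: compound read alongside a low EC10 to EC30 dose of BAM8-22 agonist; peak minus trough fluorescence over baseline measured at the second addition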
RGS4 inh valid: enhanced carbachol calcium response, M3R/RGS4 cells, RGS4 inhibitor project, cell-based, validation screen, HEK293 M3R/RGS4, calcium flux. shares compounds with RGS4 inh. carbachol calcium Fluo-4 fluorescence; carbachol added at its EC20; 0 = buffer wells, 100 = carbachol control. calcium response, % at 10 µM. hit rate 65% among 1,700. AID 492999, 2010;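 active = duplicate-averaged calcium response above the buffer-only control mean plus 5 SD of those controls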;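 note: integrated fluorescence ratio F max minus min over baseline F0; higher response in RGS4-induced cells means RGS4 inhibition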
M3R Ca ctr: carbachol calcium response in non-induced M3R cells, confirmation, counter-screen for RGS4 inhibitor project, cell-based, HEK293 M3R. hit rate 20% among 1,900. activity (percent), % at 10 µM. shares compounds with RGS4 inh. carbachol calcium Fluo-4; submaximal (EC20) carbachol stimulus; buffer wells 0%, carbachol control wells 100%. AID 493000, 2010; call rule not given here;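 note: RGS4 induction absent so cells express M3R without RGS4; higher means more calcium signal and flags a non-specific hit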
RGS4 inh ctr2: signal in non-induced cells without carbachol, RGS4 inhibitor counter-screen; shares compounds with RGS4 inh; HEK293 M3R/RGS4 non-induced, Fluo-4 calcium, no carbachol; normalised: buffer wells 0%, carbachol wells 100%; calcium response (agonist-mode artifact), % at 10 µM; hit rate 22% among 1,900;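 active = duplicate-averaged calcium rise in uninduced cells above buffer wells' mean plus 5 SD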
An asterisk follows results filed as active; i = inactive; x = no result given. Shown are actives, neighbours in structure and some others; about 4.7% of the full set was active somewhere.

SMILES	MrgX1 antag	Cl transport mod	RGS4 inh	MrgX1 agonist	RGS4 act	MrgX1 PAM	RGS4 inh valid	M3R Ca ctr	RGS4 inh ctr2
NC(=O)C1CCN(C(=O)CCC(=O)c2ccc(F)cc2)CC1	i	x	i	i	i	i	x	x	x
O=C(Nc1nc2ccccc2s1)c1cc(-c2ccccc2)nn1-c1ccccc1	i	1.4	i	i	i	i	x	x	x
CC(CC(=O)Nc1ccc(S(=O)(=O)Nc2ncccn2)cc1)c1ccccc1 (centres undefined)	i	x	i	i	i	i	i	i	i
CCC1CCCCN1CCCn1c(=S)[nH]c2ccccc2c1=O (centres undefined)	i	9.2*	6.9*	i	i	i	19%*	i	i
CC(=O)Nc1ccc(Nc2cc(C)nc3c(-c4ccccc4)c(C)nn23)cc1	i	-2.1	8.6*	i	i	i	13%*	i	i
COc1cc(/C=C2\C(=O)N(c3ccc(NC(C)=O)cc3)N=C2c2ccccc2)ccc1O	i	-1.9	6.2*	i	i	i	i	i	16%*
COc1cc(C(C[N+](=O)[O-])c2c(-c3ccccc3)cc3ccccn23)cc(OC)c1OC (centres undefined)	i	-0.0097	i	i	i	i	x	i	i
O=C(CSc1nnc(-c2ccccn2)o1)Nc1ccccc1Cl	i	x	i	i	i	i	x	x	x
CC(C)(C)C1CCc2onc(C(=O)Nc3cccc(O)c3)c2C1 (centres undefined)	i	0.54	i	i	i	i	x	x	x
O=c1[nH]c2ccc(NC(=S)Nc3ccc(Cl)cc3)cc2[nH]1	i	x	i	i	i	i	x	x	x
CNC(=S)NNC(=O)c1sccc1OCc1ccc(Cl)cc1Cl	i	x	i	i	i	i	x	x	x
O=C(O)c1ccc(N2CCN(c3ccc(Cl)cc3)CC2)c([N+](=O)[O-])c1	i	x	5*	i	i	i	7.5%*	i	i
CC1CC(O)C(C)CN1 (centres undefined)	x	-0.99	i	x	i	x	x	x	x
COc1ccc(CCNC(=O)CC2COc3ccccc3O2)cc1OC (centres undefined)	i	-0.31	13*	i	i	i	i	i	i
CCCN1CCN(CCCNC(=O)c2ccc(CS(=O)c3ccccc3C)o2)CC1 (centres undefined)	i	x	i	i	i	i	x	x	x
O=C1c2ccccc2CN1CCSC(=S)N1CCOCC1	i	-0.1	6.5*	i	i	i	i	i	i
COc1cc(C(=O)Nc2cccc3cccnc23)cc(OC)c1OC	i	-1.8	i	i	i	i	i	i	i
CCOc1ccc(S(=O)(=O)N2CCN(Cc3ccc4c(c3)OCO4)CC2)cc1Cl	i	x	i	i	i	i	x	x	x
CN(C)S(=O)(=O)c1ccc(C(=O)Nc2nnc(-c3cccs3)o2)cc1	i	-0.31	i	i	i	i	x	x	x
NC(=S)NC1CCS(=O)(=O)C1 (centres undefined)	i	0.22	i	i	i	i	x	x	x
COc1cc2c(cc1OC)C(CSc1ccccc1C(=O)O)=NC(C)(C)C2	i	0.74	5.6*	i	i	i	9.5%*	i	i
COc1ccc(-n2ccn3c(CCC(=O)N4CCN(c5cccc(C)c5C)CC4)nnc3c2=O)cc1	i	x	i	i	i	i	x	x	x
O=C1NN(c2ccc(F)c(Cl)c2)C(=O)/C1=C\c1cccc(OC(=O)c2cccs2)c1	i	x	18*	27*	i	i	58%*	i	14%*
COc1ccc2cc(C3C(C#N)=C(N)OC(C)=C3C(C)=O)c(Cl)nc2c1 (centres undefined)	i	-1.8	5.6*	i	i	i	32%*	i	i
CC1=CC(C)(C)N2C(=O)C3(C(C#N)=C(N)Oc4cc(O)ccc43)c3c(C)c(C)cc1c32 (centres undefined)	i	x	5.9*	i	i	i	29%*	i	i
SMILES	MrgX1 antag	Cl transport mod	RGS4 inh	MrgX1 agonist	RGS4 act	MrgX1 PAM	RGS4 inh valid	M3R Ca ctr	RGS4 inh ctr2
O=C1/C(=C\c2cccnc2)Sc2ccccc21	i	-1.1	5.1*	i	i	i	32%*	36%*	39%*
Cc1ccc2nc(SCC(=O)Nc3cccc(F)c3)nc(=O)n2c1	i	x	i	i	i	i	x	x	x
COc1ccc(CCN2CC(C(=O)NC3CCOCC3)CCC2=O)cc1 (centres undefined)	i	x	i	i	i	i	x	x	x
Oc1ccc(N=C/C=C/c2cccc(Br)c2)cc1-c1nc2ccccc2s1	i	-0.45	8.6*	i	i	i	i	i	i
COc1ccc2c(CC(=O)NCCN3C(=O)S/C(=C\c4cccnc4)C3=O)coc2c1	i	0.98	i	i	i	i	x	x	x
CC1=CC(=O)C(C(C)C)=C/C1=N/OC(=O)c1cccc([N+](=O)[O-])c1	i	-0.047	i	i	i	i	x	x	x
CCOC(=O)N1CCN(C(=O)CSc2ccc(-c3ccncc3)nn2)CC1	i	-0.37	i	i	i	i	x	x	x
Cc1[nH]n(-c2ccc(Br)cc2)c(=O)c1C=Nc1ccc(S(=O)(=O)Nc2nccs2)cc1	i	0.62	18*	i	i	i	9.5%*	i	i
